INS-1E GSIS act: GLuc luminescence reporter in INS-1E cells, primary screen for activators of glucose-dependent secretion of insulin; INS-1E GLuc reporter insulin secretion, 2-3 h; activation, % at 16.6 µM; 0.61% of 370,000 active; AID 743287, 2014;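 active means lowest replicate activation of at least 40%, so every replicate reaches that level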;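 further: 0% = median of neutral control wells and 100% = median of IBMX positive control wells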
miR-122 sensor: miR-122 Renilla sensor signal increase in Huh7, primary screen, miR-122 inhibitor project, cell-based, single point, plate reader; AID 602342, 2012; Huh7 miR-122 Renilla luciferase sensor, 48 h; neutral wells = 0, positive control = 100; activation (reporter increase), % at 12.5 µM; 0.3% of 340,000 active;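 active means mean replicate activation score at least 90 and every replicate individually at or above 90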;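 further: higher luciferase means less miR-122 activity so hits act as miR-122 inhibitors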
F508del corr: F508del CFTR correction, initial screen, CFBE line, single point; CFBE cells, YFP halide quenching; stimulated with forskolin plus potentiator P3; % fluorescence drop versus neutral controls; activity (quench increase), % at 7.58 µM; 0.36% of 350,000 active; AID 720511, 2013;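 active means mean added fluorescence quench of at least 8% versus neutral control, with both replicates also reaching 8%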;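 further: cells transiently co-express mutant CFTR-F508del with the halide-sensitive YFP; corrector assay measuring rescue of mutant channel to the surface after 24 h compound exposure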
E-sel inducer: E-selectin induction in HUVECs, primary screen, imaging, HUVEC, immunofluorescence imaging, single point; P16581; normalized: neutral wells 0, TNF-alpha wells 100; activation, % at 7.58 µM; 0.37% of 260,000 active; AID 686992, 2013;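 active means mean E-selectin-positive cell signal at least 10% of the positive control, reached in at least 60% of replicates, without over 20% cell loss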
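Test system: HUVEC; input: 3,000 HUVEC/well; measured by: immunofluorescence imaging; read-out: % PE-positive cells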
ERAP1 inh: human ERAP1 aminopeptidase inhibitors, primary screen, biochemical, single point, plate reader; recombinant ERAP1, Leu-AMC fluorescence, 60 min; AID 652197, 2013; 0.15% of 340,000 active; Endoplasmic reticulum aminopeptidase 1 (Homo sapiens), Q9NZ08; inhibition, % at 10.7 µM;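 active means mean replicate inhibition of at least 30%, or all replicates individually reaching that 30% level; inactive means mean below 30% and not every replicate reaching it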;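 further: 0% = neutral control wells and 100% = L-leucinethiol positive control wells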
Target sequence (Q9NZ08 whole entry, looked up): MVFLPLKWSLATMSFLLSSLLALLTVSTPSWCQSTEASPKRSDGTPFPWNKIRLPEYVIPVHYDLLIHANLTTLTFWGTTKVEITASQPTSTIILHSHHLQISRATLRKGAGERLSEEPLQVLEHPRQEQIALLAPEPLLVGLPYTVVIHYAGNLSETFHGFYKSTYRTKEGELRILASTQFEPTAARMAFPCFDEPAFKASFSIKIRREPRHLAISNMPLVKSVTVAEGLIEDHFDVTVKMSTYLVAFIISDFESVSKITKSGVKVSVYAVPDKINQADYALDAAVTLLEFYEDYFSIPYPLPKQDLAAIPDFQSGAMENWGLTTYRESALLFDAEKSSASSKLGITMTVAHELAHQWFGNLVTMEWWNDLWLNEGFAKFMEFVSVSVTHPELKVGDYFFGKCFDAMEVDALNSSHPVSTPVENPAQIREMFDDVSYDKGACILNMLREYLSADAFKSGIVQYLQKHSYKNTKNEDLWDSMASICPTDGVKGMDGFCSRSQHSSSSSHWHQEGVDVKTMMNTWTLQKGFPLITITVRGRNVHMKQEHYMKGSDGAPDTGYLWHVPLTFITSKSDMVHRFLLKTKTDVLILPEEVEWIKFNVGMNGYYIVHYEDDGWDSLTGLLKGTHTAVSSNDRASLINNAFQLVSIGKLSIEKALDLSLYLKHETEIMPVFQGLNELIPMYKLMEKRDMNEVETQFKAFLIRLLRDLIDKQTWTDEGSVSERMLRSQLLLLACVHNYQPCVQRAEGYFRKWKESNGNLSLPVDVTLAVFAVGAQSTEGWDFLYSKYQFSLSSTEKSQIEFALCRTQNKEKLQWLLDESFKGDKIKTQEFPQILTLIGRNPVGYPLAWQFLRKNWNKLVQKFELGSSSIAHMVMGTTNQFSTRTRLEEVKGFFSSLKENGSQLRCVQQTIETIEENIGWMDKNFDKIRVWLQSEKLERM
DENV2 CPE: inhibitors of DENV2 cytopathic effect, primary screen, cell-based, plate reader, single concentration; DENV2-infected cells, cytopathic effect rescue; CPE inhibition, % at 9.99 µM; 1.7% of 350,000 active; AID 651640, 2012; in the data active means CPE inhibition above about 20%, passing the limit was not always enough; tested in BHK-21 cells;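 further: 0% = median of neutral control wells and 100% = median of positive control wells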
* hit, by the source's call; nt = not tested or not shown; [ ] = dose if it differs, or a comment. The list is not random: actives were taken first. Their share in the collection is about 2.6%.

SMILES	INS-1E GSIS act	miR-122 sensor	F508del corr	E-sel inducer	ERAP1 inh	DENV2 CPE
C[C@@H]1O[C@@H](OC[C@H]2O[C@@H](Oc3c(-c4ccc(O)c(O)c4)oc4cc(O)cc(O)c4c3=O)[C@H](O)[C@@H](O)[C@@H]2O)[C@H](O)[C@H](O)[C@H]1O	12	10	4	3	2	-2
COc1ccc(NC(=O)Nc2ccc3c(c2)CC(=O)N([C@@H](C)CO)C[C@H](C)[C@@H](CN(C)S(C)(=O)=O)O3)cc1	-1	nt	-3	nt	-1	8
O=C(C[C@H]1C=C[C@H](NC(=O)C2CCOCC2)[C@H](CO)O1)NCC1CCCCC1	-4	nt	3	0	1	-8
C[C@@H]1CCCCO[C@@H](CN(C)C(=O)CCCN(C)C)[C@@H](C)CN([C@H](C)CO)C(=O)c2cc(NS(=O)(=O)c3ccc(Cl)cc3)ccc2O1	18	12[16.7 µM]	-1	0	-5	2
C[C@H](CO)N1C[C@H](C)[C@@H](CN(C)C(=O)Cc2ccccn2)Oc2cc(C#C[C@@H](C)O)ccc2S1(=O)=O	41*	-6[16.7 µM]	1	0	0	-4
NC(=O)c1cccnc1Oc1ccccc1	23	-3	0	0	nt	4
CC(C)(C)S(=O)N1Cc2cc(C(=O)NCc3ccc4c(c3)OCO4)nc(-c3cccc(C#CCC4CCCC4)c3)c2[C@@H]1CCO (stereo partly drawn)	nt	nt	6	nt	2	49*
COc1ccc(S(=O)(=O)N(C)C[C@@H]2OCCCC[C@H](C)Oc3ccc(NC(=O)C4CCCCC4)cc3C(=O)N([C@H](C)CO)C[C@H]2C)cc1	-1	-9[16.7 µM]	-2	0	1	-6
CS(=O)(=O)N(CC(=O)Nc1cccc(F)c1)c1cccc([N+](=O)[O-])c1	nt	277*	nt	nt	nt	nt
COc1ccc(N(C(=O)c2ccco2)C(C(=O)NC2CCCC2)c2ccncc2)cc1 (stereo not drawn)	85	-2	0	0	0	12
COc1ccc(C#Cc2ccc([C@H]3[C@@H](CO)N4CCCCN(S(=O)(=O)c5cn(C)cn5)C[C@@H]34)cc2)cc1	-22	-1[16.7 µM]	1	0	-1	-6
CC(C)OC(=O)CCCNc1ccc([N+](=O)[O-])cc1[N+](=O)[O-]	4	-1	-1	nt	6	53*
COCC#Cc1ccc2c(c1)O[C@H](CN(C)S(=O)(=O)c1ccc(F)cc1)[C@H](C)CN([C@@H](C)CO)S2(=O)=O	-11	-6[16.7 µM]	1	0	0	-3
O=C1c2ccccc2[C@@H]2C[C@@H](O)[C@H](Nc3cccc4ccccc34)CCN12	-14	nt	-2	1	3	26*
CNC(=O)CC1C(=O)N(c2ccc(F)cc2)C(=S)N1NC(=O)c1ccc(Cl)cc1 (stereo not drawn)	-2	nt	8.0*	nt	1	-3
CN(C(=O)c1cccc(NC(=O)Cc2ccc(NC(=O)C3CCN(C(=O)C4CC4)CC3)cc2)c1)C1CCC1	-12	nt	0	-6	nt	10
CN(C)CC(=O)N1[C@@H]2c3cccc(=O)n3C[C@H]1[C@H](CO)[C@H]2C(=O)NCc1ccccc1	19	nt	nt	0	0	20*
CC(C)CCNC(=O)C1CC(c2ccccc2C(F)(F)F)=NO1 (stereo not drawn)	2	9	3	0	0	35*
C=CCc1ccc(OCCCNCc2ccccc2)c(OC)c1	nt	0	5	nt	-1	43*
C[C@H]1CN([C@@H](C)CO)C(=O)c2ccccc2-c2ccccc2CO[C@H]1CN(C)C(=O)Cc1ccccc1	19	nt	2	-3	0	-4
CC(C)(C)OC(=O)CNC(=O)c1[nH]cnc1C(=O)NC1CCN(C(=O)OC(C)(C)C)CC1	-4	nt	5	nt	2	-6
Cn1cnc([N+](=O)[O-])c1S(=O)(=O)c1cccc(Cl)c1	104*	nt	3	0	1	-4
CC(C)C[C@@H](CN1CCC[C@@H]1CN1C(=S)NC[C@@H]1Cc1ccc(O)cc1)N1C[C@H](Cc2ccc(O)cc2)N(CC2CCCCC2)C1=S	nt	-4	3	nt	-3	28*
O=C(C[C@H]1C[C@H]2c3cc(NC(=O)Cc4ccncc4)ccc3O[C@H]2[C@H](CO)O1)NCc1ccc(-c2ccccc2)cc1	-38	14[16.7 µM]	-3	0	-1	-4
c1cc[n+](CCC[n+]2ccccc2)cc1	5	-2	3	1	110*	-5
SMILES	INS-1E GSIS act	miR-122 sensor	F508del corr	E-sel inducer	ERAP1 inh	DENV2 CPE
C/C(Cl)=C/CSc1nc2c(c(=O)[nH]c(=O)n2C)n1C(C)C	74*	1	nt	nt	nt	nt
CC(C)NC(=O)Nc1ccc2c(c1)C(=O)N([C@@H](C)CO)C[C@@H](C)[C@H](CN(C)C(=O)CCCN(C)C)OCCCC[C@@H](C)O2	8	-2[16.7 µM]	-2	0	nt	nt
O=C(NCC(c1cccs1)N1CCOCC1)c1ccc(OCc2ccccc2)cc1 (stereo not drawn)	-11	5	9.1*	-2	3	3
CC=Cc1ccc2n(c1=O)C[C@H]1[C@H](CO)[C@@H](C(=O)N3CCc4ccccc4C3)N(C(=O)C3CCC3)[C@@H]21 (mixture of isomers)	-8	5[16.7 µM]	0	0	-1	62*
CO[C@@H]1CN(C)C(=O)c2ccc(NC(=O)C3CCCCC3)cc2OC[C@@H](C)N(Cc2cccnc2)C[C@H]1C	-17	nt	3	0	5	18
COc1ccccc1-c1cn(CC[C@@H]2CC[C@H](NC(=O)Cc3ccccn3)[C@@H](CO)O2)nn1	-14	nt	-2	0	2	-5
CCNC(=O)C[C@@H]1CC[C@H]2[C@@H](COC[C@@H](O)CN2Cc2ccncc2)O1	-3	-3[16.7 µM]	-1	0	nt	4
Cc1ccc(S(=O)(=O)Nc2ccc3c(c2)CC(=O)N([C@@H](C)CO)C[C@@H](C)[C@H](CN(C)S(=O)(=O)c2ccc(Cl)cc2)O3)cc1	1	-3[16.7 µM]	0	-1	nt	49*
O=C(C1CC1)N1CC2(C1)[C@@H](c1ccccc1)[C@@H](CO)N2C(=O)c1cccnc1	11	nt	0	0	-2	-12
COc1ccc(S(=O)(=O)Nc2ccc3c(c2)C(=O)N([C@@H](C)CO)C[C@@H](C)[C@H](CN(C)Cc2ccccc2)OCCCC[C@H](C)O3)cc1	-19	-1[16.7 µM]	-1	0	nt	9
O=C(C[C@@H]1CC[C@@H](NC(=O)Nc2ccc(C(F)(F)F)cc2)[C@H](CO)O1)NCc1cc(F)cc(F)c1	-1	nt	-2	-1	3	-3
CCCC#Cc1ccc2c(c1)O[C@@H](CN(C)S(=O)(=O)c1cccc(OC)c1)[C@@H](C)CN([C@H](C)CO)S2(=O)=O	3	-5[16.7 µM]	2	0	nt	nt
COc1ccc(C(=O)O/N=C(\N)c2ccc(OC)c(OC)c2)cc1	45*	nt	0	0	0	5
